In ChEMBL document CHEMBL4265981, “Design, synthesis, and biological evaluation of novel pan agonists of FFA1, PPARγ and PPARδ” (Eur J Med Chem, 2018):
pEC50: −log10 of the molar value.

What was measured:
[1] = biological target: T1, Free fatty acid receptor 1 (Homo sapiens, UniProt O14842); assay: Agonist activity at human FFA1 expressed in CHO cells assessed as increase in intracellular Ca2+ flux after 1 hr by Fluo4-AM dye based FLIPR assay; type: functional, cell-based
In short: (§1)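 CHO cells stably expressing human FFA1, seeded 16 h at 37 °C, washed with HBSS, then loaded 1 h at 37 °C with Fluo 4-AM (2.5 μg/mL), 2.5 mmol/L probenecid and 0.1% fatty acid-free BSA. Intracellular Ca2+ flux read by FLIPR after compound addition at various concentrations.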

[2] = biological target: T2, Peroxisome proliferator-activated receptor gamma (Homo sapiens, UniProt P37231); assay: Agonist activity at human GAL4 fused PPARgamma-LBD expressed in HEK293 cells after 18 hrs by luciferase reporter gene assay; type: cell-based
T2 sequence (P37231 whole entry): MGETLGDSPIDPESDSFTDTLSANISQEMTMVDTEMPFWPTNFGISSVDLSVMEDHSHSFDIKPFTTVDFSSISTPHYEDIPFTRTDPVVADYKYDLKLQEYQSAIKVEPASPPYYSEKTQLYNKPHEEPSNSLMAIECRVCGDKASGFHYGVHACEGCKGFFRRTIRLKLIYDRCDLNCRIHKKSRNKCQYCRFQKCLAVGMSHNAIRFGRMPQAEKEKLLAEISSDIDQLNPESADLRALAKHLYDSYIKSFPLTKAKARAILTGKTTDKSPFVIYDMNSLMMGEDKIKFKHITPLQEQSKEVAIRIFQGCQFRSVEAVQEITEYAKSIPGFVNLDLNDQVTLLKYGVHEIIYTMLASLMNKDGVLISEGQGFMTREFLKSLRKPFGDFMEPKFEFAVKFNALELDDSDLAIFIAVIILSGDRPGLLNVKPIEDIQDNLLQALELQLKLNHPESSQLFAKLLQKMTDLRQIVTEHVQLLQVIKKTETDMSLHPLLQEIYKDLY
In short: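 HEK293 cells plated 1 day ahead in antibiotic-free DMEM, transiently transfected with pBIND-PPARγ plus pG5Luc reporter (25 ng/well each). After 24 h, compounds added at various concentrations for 18 h. Dual firefly/renilla luciferase read-out, firefly normalized to renilla. % activation scaled between no-compound control and reference agonist; EC50 is the mean of three determinations.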

[3] = biological target: T3, Peroxisome proliferator-activated receptor delta (Homo sapiens, UniProt Q03181); assay: Agonist activity at human GAL4 fused PPARdelta-LBD expressed in HEK293 cells after 18 hrs by luciferase reporter gene assay; type: cell-based
T3 sequence (Q03181 whole entry): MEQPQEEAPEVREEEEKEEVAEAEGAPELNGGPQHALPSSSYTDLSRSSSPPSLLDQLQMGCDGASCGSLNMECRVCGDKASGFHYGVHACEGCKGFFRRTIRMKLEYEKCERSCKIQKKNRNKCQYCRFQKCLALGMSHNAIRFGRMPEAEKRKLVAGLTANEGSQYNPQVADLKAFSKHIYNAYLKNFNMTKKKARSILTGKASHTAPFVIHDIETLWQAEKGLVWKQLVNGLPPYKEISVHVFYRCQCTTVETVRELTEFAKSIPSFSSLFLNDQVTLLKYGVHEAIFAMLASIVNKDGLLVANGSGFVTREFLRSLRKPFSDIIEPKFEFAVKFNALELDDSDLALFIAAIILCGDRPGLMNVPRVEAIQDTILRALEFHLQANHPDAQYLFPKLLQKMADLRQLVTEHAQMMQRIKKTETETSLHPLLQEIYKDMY

[4] = biological target: T4, Peroxisome proliferator-activated receptor alpha (Homo sapiens, UniProt Q07869); assay: Agonist activity at human GAL4 fused PPARalpha-LBD expressed in human HepG2 cells after 18 hrs by luciferase reporter gene assay; type: cell-based
T4 sequence (Q07869 whole entry): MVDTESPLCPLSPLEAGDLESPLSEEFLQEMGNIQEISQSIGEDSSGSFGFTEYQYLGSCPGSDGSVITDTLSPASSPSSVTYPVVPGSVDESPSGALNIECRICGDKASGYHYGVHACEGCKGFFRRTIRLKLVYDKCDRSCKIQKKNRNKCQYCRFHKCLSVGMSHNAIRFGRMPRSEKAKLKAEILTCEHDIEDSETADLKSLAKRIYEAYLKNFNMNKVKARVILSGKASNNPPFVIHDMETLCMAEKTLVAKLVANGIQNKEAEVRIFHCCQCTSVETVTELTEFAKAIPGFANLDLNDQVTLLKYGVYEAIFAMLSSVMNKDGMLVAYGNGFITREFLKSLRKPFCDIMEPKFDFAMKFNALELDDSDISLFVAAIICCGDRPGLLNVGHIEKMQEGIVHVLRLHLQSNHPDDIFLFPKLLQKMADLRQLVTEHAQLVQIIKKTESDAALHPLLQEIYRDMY
In short: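 HepG2 cells plated 1 day ahead in antibiotic-free MEM, then run by the same GAL4 protocol: pBIND-PPAR construct plus pG5Luc reporter transfection, 18 h compound exposure at various concentrations. Firefly/renilla luciferase ratio scaled between no-compound and reference-agonist controls. EC50 is the mean of three determinations.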

[5] = test system: Mus musculus; assay: Hypoglycemic activity in ICR mouse assessed as decrease in blood glucose AUC (0 to 120 mins) at 20 mg/kg, po administered 30 mins prior to glucose load by OGTT relative to control; type: functional; parameters: scale not given: the % may be the effect or the level left
In short: (§2)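 Male ICR mice (18–22 g), acclimatized 1 week. Single oral dose (10, 30, 100 or 20 mg/kg) in 0.5% carboxymethylcellulose/methylcellulose vehicle, given 30 min before an oral glucose load of 3 g/kg. Blood glucose measured by test strip at −30, 0, 15, 30, 60 and 120 min. AUC0–120 min compared with vehicle.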

[6] = test system: Mus musculus; assay: Hypoglycemic activity in ob/ob mouse assessed as decrease in blood glucose AUC (0 to 120 mins) at 40 mg/kg, po bid administered via gavage 30 mins prior to glucose load by OGTT relative to control; type: functional; parameters: scale not given: the % may be the effect or the level left
In short: (§3)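 Male ob/ob mice, six weeks old, acclimatized 1 week. Dosed by gavage twice daily for 5 days with 100 or 40 mg/kg, or with 0.5% methylcellulose vehicle. OGTT on days 0 and 5: overnight fast, dose, then oral glucose 3 g/kg 30 min later. Tail-tip blood glucose by strip at −30, 0, 15, 30, 60 and 120 min. n = 6/group, mean ± SD, Student's t test.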

[7] = test system: Mus musculus; assay: Hypoglycemic activity in ob/ob mouse assessed as decrease in blood glucose AUC (0 to 120 mins) at 40 mg/kg, po bid administered via gavage for 5 days starting at 30 mins prior to glucose load by OGTT relative to control; type: functional; parameters: scale not given: the % may be the effect or the level left; in short: as §3
[8] = test system: Mus musculus; assay: Hypoglycemic activity in ICR mouse assessed as decrease in blood glucose AUC (0 to 120 mins) at 10 mg/kg, po administered 30 mins prior to glucose load by OGTT relative to control; type: functional; parameters: scale not given: the % may be the effect or the level left; in short: as §2
[9] = test system: Mus musculus; assay: Hypoglycemic activity in ob/ob mouse assessed as decrease in blood glucose AUC (0 to 120 mins) at 100 mg/kg, po bid administered via gavage for 5 days starting at 30 mins prior to glucose load by OGTT relative to control; type: functional; parameters: scale not given: the % may be the effect or the level left; in short: as §3
[10] = test system: Mus musculus; assay: Hypoglycemic activity in ob/ob mouse assessed as decrease in blood glucose AUC (0 to 120 mins) at 100 mg/kg, po bid administered via gavage 30 mins prior to glucose load by OGTT relative to control; type: functional; parameters: scale not given: the % may be the effect or the level left; in short: as §3
[11] = test system: Mus musculus; assay: Hypoglycemic activity in ICR mouse assessed as decrease in plasma glucose level administered orally 30 mins prior to glucose load and measured after 120 mins by OGTT; type: functional, organism-based; in short: as §2
[12] = test system: Mus musculus; assay: Hypoglycemic activity in ICR mouse assessed as decrease in blood glucose AUC (0 to 120 mins) at 30 mg/kg, po administered 30 mins prior to glucose load by OGTT relative to control; type: functional; parameters: scale not given: the % may be the effect or the level left; in short: as §2
[13] = test system: Mus musculus; assay: Hypoglycemic activity in ICR mouse assessed as decrease in blood glucose AUC (0 to 120 mins) at 100 mg/kg, po administered 30 mins prior to glucose load by OGTT relative to control; type: functional; parameters: scale not given: the % may be the effect or the level left; in short: as §2
[14] = biological target: T1, Free fatty acid receptor 1; assay: Agonist activity at FFA1 (unknown origin); type: functional; in short: as §1

T1 sequence (O14842 whole entry): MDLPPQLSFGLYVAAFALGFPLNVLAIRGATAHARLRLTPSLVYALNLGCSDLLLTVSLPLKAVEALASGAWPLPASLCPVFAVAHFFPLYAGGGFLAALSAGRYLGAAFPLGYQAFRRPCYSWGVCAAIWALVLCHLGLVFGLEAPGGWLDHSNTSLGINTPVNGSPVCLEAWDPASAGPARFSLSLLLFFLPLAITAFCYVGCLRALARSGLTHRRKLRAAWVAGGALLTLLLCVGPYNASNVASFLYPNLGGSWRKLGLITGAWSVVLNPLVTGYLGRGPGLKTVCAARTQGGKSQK

| Structure (SMILES) | pEC50 [1] | pEC50 [2] | pEC50 [3] | pEC50 [4] | also measured |
| --- | --- | --- | --- | --- | --- |
| Cc1cccc(OCCCOc2ccc3c(c2)OCC3CC(=O)O)c1 (stereo unspecified) | 5.44 | 5.76 | 5.62 | < 5.00 | – |
| O=C(O)CC1COc2cc(OCCOc3ccccc3)ccc21 (stereo unspecified) | < 5.00 | 5.11 | 5.10 | < 5.00 | – |
| O=C(O)CC1COc2cc(OCCCOc3ccccc3F)ccc21 (stereo unspecified) | < 5.00 | 5.57 | 5.68 | < 5.00 | – |
| [2H]C([2H])(Cc1ccc(OCCCOc2cccc(Cl)c2)cc1)C(=O)O | 5.48 | 5.72 | 5.34 | < 5.00 | – |
| Cc1ccc(OCCCOc2ccc3c(c2)OCC3CC(=O)O)cc1 (stereo unspecified) | 5.12 | 5.74 | 5.71 | < 5.00 | – |
| CC(C)(C)c1cccc(OCCCOc2ccc3c(c2)OCC3CC(=O)O)c1 (stereo unspecified) | 5.52 | 5.76 | 5.32 | < 5.00 | – |
| O=C(O)CC1COc2cc(OCCCOc3cccc(-c4ccccc4)c3)ccc21 (stereo unspecified) | 5.56 | 5.73 | 5.26 | < 5.00 | – |
| O=C(O)C[C@@H]1CCc2cc(OCCCOc3ccccc3)ccc21 | < 5.00 | < 5.00 | 6.77 | < 5.00 | – |
| Cc1cc(OCCCS(C)(=O)=O)cc(C)c1-c1cccc(COc2ccc3c(c2)OC[C@H]3CC(=O)O)c1 | – | – | – | – | Activity [5]: -26.9%; Activity [6]: 13.1%; Activity [7]: 20.2% |
| O=C(O)C[C@@H]1COc2cc(OCCCOc3cccc(Cl)c3)ccc21 | 5.62 | 5.84 | 5.76 | < 5.00 | Activity [8]: 1.1%; Activity [9]: 17.3%; Activity [10]: 7.6%; Activity [11]: Dose-dependent effect; Activity [12]: 8.1%; Activity [13]: 18.6% |
| O=C(O)CC1COc2cc(OCCCOc3ccccc3)ccc21 (stereo unspecified) | < 5.00 | 5.28 | 5.49 | < 5.00 | – |
| O=C(O)CC1COc2cc(OCCCOc3ccc(-c4ccccc4)cc3)ccc21 (stereo unspecified) | 5.37 | 5.53 | 5.70 | 5.14 | – |
| O=C(O)CC1COc2cc(OCCCOc3cccc(Cl)c3)ccc21 (stereo unspecified) | 5.51 | 5.77 | 5.67 | < 5.00 | – |
| O=C(O)CS(=O)(=O)c1ccc(OCCCOc2cccc(Cl)c2)cc1 | < 5.00 | < 5.00 | < 5.00 | < 5.00 | – |
| O=C(O)CC1COc2cc(OCCCOc3cccc(Br)c3)ccc21 (stereo unspecified) | 5.46 | 5.78 | 5.63 | < 5.00 | – |
| O=C(O)COc1ccc(OCCCOc2cccc(Cl)c2)cc1F | 5.07 | 5.50 | 5.47 | < 5.00 | – |
| Cc1cc(OCCCOc2ccc(-c3ccccc3)cc2)ccc1OCC(=O)O | < 5.00 | 5.34 | 5.82 | 5.28 | – |
| Cc1ccccc1OCCCOc1ccc2c(c1)OCC2CC(=O)O (stereo unspecified) | < 5.00 | 5.69 | 5.71 | < 5.00 | – |
| Cc1cc(OCCCOc2cccc(Cl)c2)ccc1OCC(=O)O | < 5.00 | 5.81 | 5.76 | < 5.00 | – |
| CC(C)(C)c1cccc(OCCOc2ccc3c(c2)OCC3CC(=O)O)c1 (stereo unspecified) | 5.41 | 5.69 | 5.02 | < 5.00 | – |
| CC#C[C@@H](CC(=O)O)c1ccc(OCCCOc2cccc(Cl)c2)cc1 | – | – | – | – | pEC50 [14]: 8.00 |
